Screens as filed in PubChem.
The list is not random: actives were taken first. Their share in the collection is about 3.7%.
HCV NS3 hel inh = inhibitors of Hepatitis C virus NS3 helicase | 290,000 compounds, 0.56% hits | NS3 helicase DNA unwinding, Cy5 molecular beacon fluorescence | inhibition, % at 10.9 µM | AID 1800;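 active = inhibition above the mean of all tested compounds plus 3 SD, set per campaign, cut at about 35% in these data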;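 also: 0% = DMSO wells and 100% = thioflavine S control wells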
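System: HCV NS3 helicase fragment; control set: DMSO and thioflavine S; technique: Cy5 fluorescence at 0 and 60 min, beacon hairpin quenching; reagent: beacon DNA duplex substrate plus ATP; replicates: singlicate; schedule: 1 h reaction at 25 °C, ATP-initiated; medium: MOPS buffer pH 6.5 with MgCl2, DTT, Tween20, BSA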
TAAR1 agonist = human TAAR1 agonism | Q96RJ0 | CHO RD-HGA16 TAAR1, Fluo-8 calcium fluorescence; vehicle wells 0%, saturating PEA agonist 100% | activation, % at 3 µM | 360,000 compounds, 0.99% hits | AID 624467;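 active = activation above the mean activation of all test compounds in the run plus 3 SD, cut at about 38% in these data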
Target sequence (Q96RJ0 whole entry, looked up): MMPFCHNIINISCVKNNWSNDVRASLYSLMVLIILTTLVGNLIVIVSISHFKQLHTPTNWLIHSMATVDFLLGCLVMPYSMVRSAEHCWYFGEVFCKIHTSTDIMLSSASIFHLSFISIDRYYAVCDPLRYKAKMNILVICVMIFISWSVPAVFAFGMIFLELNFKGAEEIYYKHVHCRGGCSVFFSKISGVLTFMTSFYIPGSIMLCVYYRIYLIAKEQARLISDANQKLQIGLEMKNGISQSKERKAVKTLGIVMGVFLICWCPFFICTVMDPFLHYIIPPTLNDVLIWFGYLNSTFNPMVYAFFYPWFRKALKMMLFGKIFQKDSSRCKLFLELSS
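Repeats: no replicates (n 1) | Material: CHO-derived RD-HGA16 cells with stable Gα16 and human TAAR1 | Technique: Kinetic Fluo-8 calcium fluorescence | Schedule: 17-24 h seeding, 75 min 37 °C dye, 30 min RT | Evaluation: % activation from peak over basal fluorescence ratio, DMSO-to-PEA scaled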
TAAR1 antagonist = antagonists of human TAAR1. inhibition, % at 3 µM. CHO RD-HGA16 TAAR1, Fluo-8 calcium fluorescence, antagonist. Q96RJ0. 360,000 compounds, 1.5% hits;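 active = inhibition above a per-plate cutoff, the mean inhibition of test compounds on that plate plus 3 SD, cut at about 49% in these data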;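 also: 0% = DMSO plus EC80 beta-PEA response and 100% = DMSO alone without agonist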
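Test system – hTAAR1-expressing CHO RD-HGA16 cells, Gα16-coupled · Reagent – β-PEA at EC80 concentration, post-compound challenge · Compound dosing – 3 µM, single point · Timing – 140 s kinetic read after compound, 140 s after agonist · Detection – Fluo-8 intracellular calcium dye fluorescence, real-time kinetic reads · Control set – DMSO and EC80 PEA controls · Repeats – n of 1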
rCAG RNA binder = binds r(CAG) RNA repeats; r(CAG) RNA repeat, TO-PRO-1 dye displacement fluorescence; inhibition, % at 3 µM; 370,000 compounds, 1.3% hits;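 active = inhibition above the plate cutoff, the mean of all test compounds on that plate plus 3 SD, cut at about 35% in these data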;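 also: 0% = DMSO alone and 100% = 100 µM mitoxantrone as full dye displacement; higher means more dye released from RNA so lower well fluorescence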
HCV core dimer = HCV core protein dimerization inhibition; TR-FRET GST/Flag-core106 dimerization, 1536-well; inhibition, % at 5 µM; 300,000 compounds, 0.33% hits;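 active = inhibition above the mean of all tested compounds plus 3 SD, set per screening campaign, cut at about 45% in these data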
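Assay system: tagged HCV core106 pair (GST and Flag); medium: KF-containing HEPES buffer, pH 7.45, DTT, CHAPS, BSA; also added: Eu donor and XL665 acceptor anti-tag antibodies; dosing: 5 µM single dose; timing: compound-protein-antibody incubation 4 h at 22.5 °C; signal: TR-FRET 671 and 617 nm emission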
rCAG binder conf = r(CAG) RNA repeat binding, confirmation; shares compounds with rCAG RNA binder; TO-PRO-1 dye displacement fluorescence; AID 652065; inhibition, % at 3 µM; 4,300 compounds, 70% hits;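 active = inhibition above a per-plate cutoff, the mean inhibition of sample wells plus 3 SD, cut at about 35% in these data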;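 also: loss of TO-PRO-1 fluorescence as compound displaces dye from 1x1 AA loop RNA; 0% = DMSO only wells and 100% = 100 µM mitoxantrone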
DNA CAG counter = counter-screen for rCAG RNA binders: DNA CAG dye complex inhibitors | d(CAG) DNA oligo TO-PRO-1 dye displacement, fluorescence | 4,300 compounds, 94% hits | shares compounds with rCAG RNA binder | inhibition, % at 3 µM;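 active = inhibition above its plate's cutoff, the mean test-well inhibition plus 3 SD, cut at about 4.8% in these data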;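 also: 0% = DNA dye mix with DMSO and 100% = 100 µM mitoxantrone; hits displace the dye from DNA and so lower well fluorescence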
dCAG dye DR = DNA CAG dye complex inhibition, dose response counter-screen; 250 compounds, 20% hits; AID 686960; shares compounds with rCAG RNA binder; DNA CAG/GTC duplex TO-PRO-1 dye displacement fluorescence; IC50, µM; in the data active = IC50 below about 10 µM
* hit, by the source's call; i = inactive; nt = no result shown.

SMILES	HCV NS3 hel inh	TAAR1 agonist	TAAR1 antagonist	rCAG RNA binder	HCV core dimer	rCAG binder conf	DNA CAG counter	others
CCN(CC)CCNC(=O)c1ccc(Cl)c(S(=O)(=O)Nc2ccccc2OC)c1	8	8	9	-4	-3	nt	nt
CCCCc1ccc(NC(=O)CSCc2cc(=O)[nH][nH]2)cc1	19	-1	0	42*	1	15	4.5*
COc1ccc(C)cc1Nc1nc(-c2c[nH]c3ccccc23)cs1	-14	2	-16	37*	12	20	12*
Nn1c(SCC(=O)N2CCOCC2)nnc1-c1n[nH]c2c1CCC2	nt	nt	nt	1	nt	nt	nt
Cc1n[nH]c(C)c1S(=O)(=O)NCCc1ccccc1F	nt	nt	nt	1	nt	nt	nt
COC(=O)[C@]12C[C@H](CC(=O)N3CCC(c4ccccc4)CC3)C(=O)N(Cc3ccco3)C1=C[C@H](C(C)C)O[C@@H]2C1CC1	nt	nt	nt	1	nt	nt	nt
CCCCNC(=O)c1onc(CSc2cccc3ccccc23)c1C(=O)O	30	10	-2	62*	4	53*	14*	dCAG dye DR=i
N#Cc1c(SCC(=O)Nc2nc3ccc(Br)cc3s2)sc2c(O)cc(=O)[nH]c12	-2	0	-14	67*	-44	82*	51*
O=C1N/C(=N\S(=O)(=O)c2ccccc2)S/C1=C\c1cc([N+](=O)[O-])ccc1O	-10	37	54*	67*	8	52*	12*	dCAG dye DR=>30
CC(Oc1ccc(Cl)cc1Cl)c1nc(-c2ccc(NC(=O)c3ccncc3)cc2)no1 (stereo not drawn)	-5	24	17	16	-6	nt	nt
O=C(Nc1ccc(S(=O)(=O)Nc2nccs2)cc1)c1ccc(S(=O)(=O)N2CCOCC2)cc1	5	5	0	22	4	nt	nt
O=C(c1cc(-c2ccccc2Cl)nc2ccccc12)N1CCC1	nt	1	12	-3	-4	nt	nt
O=C(C1CCCN(S(=O)(=O)c2ccc(F)cc2)C1)N1CCN(Cc2ccccc2)CC1 (stereo not drawn)	nt	nt	nt	1	nt	nt	nt
COC(=O)[C@]12CCCCC=C1N(Cc1ccc(OC)cc1)C(=O)[C@@H]2CC(=O)NCc1ccccc1	nt	nt	nt	5	nt	nt	nt
COc1ccc(S(=O)(=O)N2CCCCC2)cc1NS(=O)(=O)c1ccccc1F	-9	0	12	11	3	nt	nt
O=C(CSc1nc2ccccc2s1)NNC(=S)Nc1ccc(Cl)cc1	11	3	8	58*	8	69*	30*
Cn1c(SCC(=O)Nc2ccccc2)nc(O)cc1=O	7	2	9	37*	-3	7	5.0*
COC(=O)CSc1nc(SCc2ccc(C)cc2)nc2c1CCCC2	-3	-1	13	2	3	nt	nt
CC(C)Oc1cc(F)ccc1-c1cc(C(=O)Nc2ccc(C(C)C)cc2)[nH]n1	nt	-1	28	2	nt	nt	nt
O=C(O)C/C(=C\c1cc(Cl)c2c(c1)OCO2)c1nc2ccccc2s1	20	1	-13	47*	37	45*	18*
CCOc1ccc(C2CC=C(C(=O)O)CN2S(=O)(=O)c2ccc(C)cc2)cc1 (stereo not drawn)	nt	nt	nt	20	nt	nt	nt
O=[N+]([O-])c1cc(Br)cc(C=Nc2ccc3c(c2)OCO3)c1O	-6	2	19	58*	19	41*	17*
COc1ccc(NC(C)=O)cc1NC(=O)c1cccc(S(=O)(=O)N2CCc3ccccc32)c1	nt	1	20	8	nt	nt	nt
O=S(=O)(N=C(NS(=O)(=O)c1ccc(Cl)cc1)c1ccccc1)c1ccc(Cl)cc1	nt	10	-22	55*	nt	50*	13*
CCC(Sc1nc2ccsc2c(=O)n1Cc1ccc(C(=O)O)cc1)C(=O)Nc1cccc(OC)c1 (stereo not drawn)	nt	1	-31	46*	nt	36*	11*
SMILES	HCV NS3 hel inh	TAAR1 agonist	TAAR1 antagonist	rCAG RNA binder	HCV core dimer	rCAG binder conf	DNA CAG counter	others
COc1ccc(C2CC(=O)C(c3ccc(C#N)cc3)=CN2Cc2ccccc2)cc1 (stereo not drawn)	nt	3	18	4	nt	nt	nt
COc1ccc(CC(=O)NC2CCCCN(Cc3ccc(Cl)cc3)C2=O)cc1OC (stereo not drawn)	nt	nt	nt	4	nt	nt	nt
C=CCN(CC#CC(=C)C)Cc1ccccc1	nt	nt	nt	-2	nt	nt	nt
CCCNc1cc(=O)n(C)c(=O)n1C	-4	0	-2	1	-1	nt	nt
CS(=O)(=O)c1nsc2nc(=O)c(/C=C3\C=Nc4ccccc43)c(N)n12	7	-1	-2	44*	-3	70*	31*	dCAG dye DR=8.2*
Cc1ccc2nc(-c3ccc(Cl)cc3)c(Cc3cccc(F)c3)n2c1	nt	-1	1	5	nt	nt	nt
O=C(CN1C(=O)/C(=C/c2ccco2)SC1=S)Nc1ccc(O)c(C(=O)O)c1	25	9	-22	88*	-5	82*	47*
CC(OC(=O)c1ccc(NS(=O)(=O)c2ccc3[nH]c(=O)[nH]c3c2)cc1)C(=O)Nc1ccc(Cl)cc1 (stereo not drawn)	-15	3	9	43*	6	28	13*
CN1C(=O)c2cc(NC(=O)c3ccccc3)ccc2OC[C@H]2O[C@@H](CC(=O)NCC3CC3)CC[C@@H]21	nt	nt	nt	3	nt	nt	nt
Cc1noc(NS(=O)(=O)c2ccc(NC(=O)CCC3CCCCC3)cc2)c1C	21	3	-9	45*	7	46*	8.6*	dCAG dye DR=>30
N#Cc1cccc(NC(=O)COC(=O)c2cc(S(=O)(=O)Nc3ccccc3Cl)ccc2O)c1	nt	8	28	52*	nt	45*	15*
O=C(NNC(=S)Nc1ccc(Br)cc1)c1ccc(N2CCOCC2)c([N+](=O)[O-])c1	4	3	2	73*	-6	67*	28*
Cc1cc2c(c(=O)o1)[C@@]1(C(=O)N(C)c3ccccc31)C1=C(CC3(CCCCC3)OC1=O)O2	nt	1	5	-2	nt	nt	nt
Fc1ccc(-c2n[nH]c(=S)n2N=Cc2cccc(OCc3ccccc3)c2)cc1	nt	nt	nt	58*	nt	51*	18*
C[C@@H]1ON(C)[C@H]2C[C@H]3c4[nH]c5c(-c6cccc(Cl)c6)cccc5c4CCN3C(=O)[C@@H]12	nt	3	6	13	nt	nt	nt
Cn1cc(CCOCc2ccc(Br)cc2)c2ccccc21	nt	0	-12	3	nt	nt	nt
CCSc1nsc(NC(=O)Nc2cccc(OC)c2)n1	1	9	32	58*	-6	20	16*
